{"source": "paper PMC4203514", "about": "(Autophagy, 2014)", "key": {"[1]": {"tested_on": "patients with advanced solid tumors", "assay": "Treatment-related adverse events by grade", "format": "in vivo, human", "in_short": "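Patients who took at least one dose of the oral test compound, given with a dose-intense oral alkylating agent, were evaluable for toxicity. Adverse events were graded by NCI Common Toxicity Criteria v3.0, and haematological toxicities were attributed to the alkylating agent. Complete blood counts were done weekly for the first 6 wk and biweekly thereafter. Treatment ran in 28 d cycles.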"}, "[2]": {"tested_on": "patients with rheumatoid arthritis", "conditions": "1200 mg/d HCQ (600 mg twice daily), after 6 wk; cited from earlier work"}, "[3]": {"tested_on": "patients with advanced solid tumors", "format": "in vivo, human", "in_short": "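Open-label single-institution 3 + 3 escalation of the oral test compound only, starting at 200 mg daily, split twice daily about 12 h apart above 200 mg, up to 1200 mg. A 14 d monotherapy run-in preceded an oral alkylating agent at 150 mg/m2 daily for 7 of 14 d, in 28 d cycles. DLT was any at least possibly related grade ≥ 3 event in the first 6 wk. MTD was ≤ 1/6 patients with DLT.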"}, "glioma": {"tested_on": "glioma", "conditions": "cited from earlier work"}, "[4]": {"conditions": "all patients (37 evaluable for toxicities)"}}, "note": "Entries after “also recorded” stand apart in the source; their conditions may differ. Read-outs that look alike come from different tables or passages of the source."}
{"smiles": "CCN(CCO)CCCC(C)Nc1ccnc2cc(Cl)ccc12", "note": "(stereo not drawn) [HCQ, hydroxychloroquine]", "values": [{"measurement": "Constipation G1/G2", "setting": "[1]; HCQ 800 mg (n = 15) with TMZ", "result": "4 (27) No. (%)"}, {"measurement": "Diarrhea G1/G2", "setting": "[1]; HCQ 800 mg (n = 15) with TMZ", "result": "2 (13) No. (%)"}, {"measurement": "Dyspepsia G1/G2", "setting": "[1]; HCQ 800 mg (n = 15) with TMZ", "result": "1 (7) No. (%)"}, {"measurement": "Fatigue G1/G2", "setting": "[1]; HCQ 800 mg (n = 15) with TMZ", "result": "7 (47) No. (%)"}, {"measurement": "Headaches G1/G2", "setting": "[1]; HCQ 800 mg (n = 15) with TMZ", "result": "2 (13) No. (%)"}, {"measurement": "Leukopenia G3/G4", "setting": "[1]; HCQ 800 mg (n = 15) with TMZ", "result": "1 (7) No. (%)"}, {"measurement": "Lymphopenia G1/G2", "setting": "[1]; HCQ 800 mg (n = 15) with TMZ", "result": "3 (20) No. (%)"}, {"measurement": "Lymphopenia G3/G4", "setting": "[1]; HCQ 800 mg (n = 15) with TMZ", "result": "1 (7) No. (%)"}, {"measurement": "Myalgias G1/G2", "setting": "[1]; HCQ 800 mg (n = 15) with TMZ", "result": "1 (7) No. (%)"}, {"measurement": "Nausea G1/G2", "setting": "[1]; HCQ 800 mg (n = 15) with TMZ", "result": "6 (40) No. (%)"}, {"measurement": "Neutropenia G3/G4", "setting": "[1]; HCQ 800 mg (n = 15) with TMZ", "result": "2 (13) No. (%)"}, {"measurement": "Pruritus G1/G2", "setting": "[1]; HCQ 800 mg (n = 15) with TMZ", "result": "1 (7) No. (%)"}, {"measurement": "Rash G1/G2", "setting": "[1]; HCQ 800 mg (n = 15) with TMZ", "result": "2 (13) No. (%)"}, {"measurement": "Taste change G1/G2", "setting": "[1]; HCQ 800 mg (n = 15) with TMZ", "result": "1 (7) No. (%)"}, {"measurement": "Thrombocytopenia G3/G4", "setting": "[1]; HCQ 800 mg (n = 15) with TMZ", "result": "2 (13) No. (%)"}, {"measurement": "Vomiting G1/G2", "setting": "[1]; HCQ 800 mg (n = 15) with TMZ", "result": "3 (20) No. (%)"}, {"measurement": "Abdominal pain G1/G2", "setting": "[1]; HCQ 1000 mg (n = 7) with TMZ", "result": "2 (29) No. (%)"}, {"measurement": "Anemia G3/G4", "setting": "[1]; HCQ 1000 mg (n = 7) with TMZ", "result": "1 (14) No. (%)"}, {"measurement": "Anorexia G1/G2", "setting": "[1]; HCQ 1000 mg (n = 7) with TMZ", "result": "1 (14) No. (%)"}, {"measurement": "Constipation G1/G2", "setting": "[1]; HCQ 1000 mg (n = 7) with TMZ", "result": "1 (14) No. (%)"}, {"measurement": "Diarrhea G1/G2", "setting": "[1]; HCQ 1000 mg (n = 7) with TMZ", "result": "3 (43) No. (%)"}, {"measurement": "Dizziness G1/G2", "setting": "[1]; HCQ 1000 mg (n = 7) with TMZ", "result": "1 (14) No. (%)"}, {"measurement": "Fatigue G1/G2", "setting": "[1]; HCQ 1000 mg (n = 7) with TMZ", "result": "5 (71) No. (%)"}, {"measurement": "Headaches G1/G2", "setting": "[1]; HCQ 1000 mg (n = 7) with TMZ", "result": "1 (14) No. (%)"}, {"measurement": "Lymphopenia G1/G2", "setting": "[1]; HCQ 1000 mg (n = 7) with TMZ", "result": "1 (14) No. (%)"}, {"measurement": "Nausea G1/G2", "setting": "[1]; HCQ 1000 mg (n = 7) with TMZ", "result": "5 (71) No. (%)"}, {"measurement": "Pruritus G1/G2", "setting": "[1]; HCQ 1000 mg (n = 7) with TMZ", "result": "1 (14) No. (%)"}, {"measurement": "Rash G3/G4", "setting": "[1]; HCQ 1000 mg (n = 7) with TMZ", "result": "1 (14) No. (%)"}, {"measurement": "Taste change G1/G2", "setting": "[1]; HCQ 1000 mg (n = 7) with TMZ", "result": "1 (14) No. (%)"}, {"measurement": "Thrombocytopenia G1/G2", "setting": "[1]; HCQ 1000 mg (n = 7) with TMZ", "result": "2 (29) No. (%)"}, {"measurement": "Vomiting G1/G2", "setting": "[1]; HCQ 1000 mg (n = 7) with TMZ", "result": "2 (29) No. (%)"}, {"measurement": "Anemia G1/G2", "setting": "[1]; HCQ 1200 mg (n = 8) with TMZ", "result": "1 (13) No. (%)"}, {"measurement": "Anorexia G1/G2", "setting": "[1]; HCQ 1200 mg (n = 8) with TMZ", "result": "3 (38) No. (%)"}, {"measurement": "Bradycardia G1/G2", "setting": "[1]; HCQ 1200 mg (n = 8) with TMZ", "result": "1 (13) No. (%)"}, {"measurement": "Constipation G1/G2", "setting": "[1]; HCQ 1200 mg (n = 8) with TMZ", "result": "2 (25) No. (%)"}, {"measurement": "Diarrhea G1/G2", "setting": "[1]; HCQ 1200 mg (n = 8) with TMZ", "result": "2 (25) No. (%)"}, {"measurement": "Fatigue G1/G2", "setting": "[1]; HCQ 1200 mg (n = 8) with TMZ", "result": "7 (88) No. (%)"}, {"measurement": "Hypotension G1/G2", "setting": "[1]; HCQ 1200 mg (n = 8) with TMZ", "result": "1 (13) No. (%)"}, {"measurement": "Lymphopenia G3/G4", "setting": "[1]; HCQ 1200 mg (n = 8) with TMZ", "result": "1 (13) No. (%)"}, {"measurement": "Nausea G1/G2", "setting": "[1]; HCQ 1200 mg (n = 8) with TMZ", "result": "4 (50) No. (%)"}, {"measurement": "Nausea G3/G4", "setting": "[1]; HCQ 1200 mg (n = 8) with TMZ", "result": "1 (13) No. (%)"}, {"measurement": "Rash G1/G2", "setting": "[1]; HCQ 1200 mg (n = 8) with TMZ", "result": "1 (13) No. (%)"}, {"measurement": "Thrombocytopenia G1/G2", "setting": "[1]; HCQ 1200 mg (n = 8) with TMZ", "result": "1 (13) No. (%)"}, {"measurement": "Vomiting G1/G2", "setting": "[1]; HCQ 1200 mg (n = 8) with TMZ", "result": "2 (25) No. (%)"}, {"measurement": "Vomiting G3/G4", "setting": "[1]; HCQ 1200 mg (n = 8) with TMZ", "result": "1 (13) No. (%)"}, {"measurement": "≥ grade 1 treatment-related anorexia", "setting": "[1]; [4]", "result": 35, "unit": "%"}, {"measurement": "≥ grade 1 treatment-related constipation", "setting": "[1]; [4]", "result": 22, "unit": "%"}, {"measurement": "≥ grade 1 treatment-related diarrhea", "setting": "[1]; [4]", "result": 24, "unit": "%"}, {"measurement": "≥ grade 1 treatment-related fatigue", "setting": "[1]; [4]", "result": 97, "unit": "%"}, {"measurement": "≥ grade 1 treatment-related nausea", "setting": "[1]; [4]", "result": 65, "unit": "%"}, {"measurement": "Dose-limiting toxicity as a single agent", "setting": "[2]", "result": "dose-limiting nausea"}, {"measurement": "Maximum tolerated dose (MTD)", "setting": "[3]; HCQ up to 1200 mg/d combined with dose-intense TMZ 150 mg/m^2 daily for 7/14 d", "result": "No maximal tolerated dose; also recorded: not reached"}, {"measurement": "Recommended phase II dose (RPTD)", "setting": "[3]; combined with dose-intense TMZ, dose level 5", "result": 600, "unit": "mg twice daily"}, {"measurement": "Dose-limiting toxicity", "setting": "[3]; dose level 1 (HCQ 200 mg/day), three patients", "result": "no dose-limiting toxicity (DLT) was observed"}, {"measurement": "Dose-limiting toxicity", "setting": "[3]; dose level 2 (HCQ 400 mg/day)", "result": "no DLT observed"}, {"measurement": "Serious adverse event", "setting": "[3]; dose level 3 (HCQ 400 mg twice daily), patient on sotalol, within 8 d, attributed to dehydration and not to the study drug", "result": "third-degree heart block"}, {"measurement": "Dose-limiting toxicity", "setting": "[3]; dose level 4 (HCQ 1000 mg/day), none in 3 additional patients", "result": "one grade 3 rash"}, {"measurement": "Dose-limiting toxicity", "setting": "[3]; dose level 5 (HCQ 1200 mg/d), first cycle, none in expanded cohort", "result": "one patient experienced grade 3 nausea and vomiting"}, {"measurement": "Myelosuppression", "setting": "glioma; HCQ 800 mg with TMZ 75 mg/m^2 daily and brain radiation", "result": "all experienced grade 4 myelosuppression"}, {"measurement": "Maximal tolerated dose of HCQ", "setting": "glioma; combined with TMZ 75 mg/m^2 daily for 6 wk with concomitant brain radiation", "result": 600, "unit": "mg daily"}]}
